Laboratory results: publication PMC8360131 (Angewandte Chemie (International Ed. in English), 2021)
pIC50: −log10 of the molar value. Where two headings read alike, the source gives them in different places. *1 amine or outer side, *2 acyl side, *3 side chain or, on linkers, in order; H or OH if unused. Where a SMILES comes first, the peptide text is derived from it. [ ]: non-standard residue; d: D form. The star is where a group is joined. X1 = CCC(=O)C[C@H](O)C[C@@H](C)C[C@H](N[*:1])C(=O)[*:2]; Hexenoyl(2E,4S-Me) = CC[C@H](C)/C=C/C(=O)*; Leu(3R-OH) = CC(C)[C@@H](O)[C@H](N)C(=O)O; NH((S)CH(Me)CH2NMe2) = C[C@@H](CN(C)C)N*; Pro(4S-Me) = C[C@@H]1CN[C@H](C(=O)O)C1; NH(1-CH2NMe2-cBu) = CN(C)CC1(N*)CCC1; Oxazole4CO(2-Me) = Cc1nc(C(=O)*)co1; hCha = N[C@@H](CCC1CCCCC1)C(=O)O; NMeL = CN[C@@H](CC(C)C)C(=O)O; Aib = CC(C)(N)C(=O)O; βAla = NCCC(=O)O

Legend:
[1] = tested on: Trypanosoma cruzi (Tulahuen strain C2C4); assay: T. cruzi assay in L6 cells; assay type: cell-based; details: read-out: T. cruzi; intracellular
[2] = mice; cited from earlier work
[3] = tested on: Leishmania donovani intracellular amastigotes; assay: L. donovani intracellular amastigotes in macrophages; assay type: cell-based; details: read-out: L. donovani. Macrophage, mouse peritoneal macrophages
[4] = tested on: T. b. brucei bloodstream forms; assay: TMRE mitochondrial membrane potential assay; assay type: cell-based
Summary of the method: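 The mitochondrial membrane potential of bloodstream-form T. b. brucei (NYsm) was quantified with the potential-sensitive dye TMRE, before and after test compound treatment. TMRE fluorescence was expressed relative to control parasites. CCCP served as positive control.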

[5] = tested on: Leishmania donovani axenic amastigotes (strain MHOM/ET/67/L82); assay: L. donovani axenic amastigotes resazurin assay; assay type: cell-based; details: for pIC50: read-out: L. donovani. axenic amastigotes, range in parentheses
[6] = tested on: T. b. brucei 427 bloodstream forms; assay: T. b. brucei bloodstream form resazurin IC50 assay; assay type: cell-based; details: read-out: activity on T. b. brucei; 72 h exposure
Trypanosoma brucei = details: read-out: IC50 Trypanosoma brucei; cited from earlier work
Plasmodium falciparum = details: read-out: IC50 Plasmodium falciparum; cited from earlier work
[7] = tested on: T. b. brucei bloodstream forms; assay: MitoTracker fluorescence microscopy; assay type: cell-based; details: 24 h treatment; 4 and 5 at 40 nM final concentration
Summary of the method: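 Bloodstream-form T. b. brucei (NYsm strain) were exposed to test compound for 24 h, some at 40 nM final concentration. Cells were then incubated with the mitochondrial membrane potential-dependent dye MitoTracker, co-stained with DAPI and anti-ATOM40, and examined by fluorescence microscopy with DIC imaging. Untreated parasites were stained in parallel.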

[8] = tested on: bacteria, fungi, and cancer cells; details: cited from earlier work
T. brucei [9] = details: cited from earlier work
T. brucei [10] = details: cited from earlier work; remark: listed apart in the source

Q: With CCC(=O)C[C@H](O)C[C@@H](C)C[C@H](NC(=O)[C@@H]1C[C@H](C)CN1C(=O)/C=C/[C@@H](C)CC)C(=O)N[C@H](C(=O)NC(C)(C)C(=O)N[C@@H](CC(C)C)C(=O)N[C@@H](CC(C)C)C(=O)NC(C)(C)C(=O)NC(C)(C)C(=O)NCCC(=O)N[C@@H](C)CN(C)C)[C@H](O)C(C)C [leucinostatin A (1 a), leucinostatin A] ({Hexenoyl(2E,4S-Me)}-[Pro(4S-Me)][X1][Leu(3R-OH)][Aib]LL[Aib][Aib][βAla]-{NH((S)CH(Me)CH2NMe2)}) as the compound, how does the pIC50 [1] read?
A: 7.64

Q: What about the “ip LD50” value [2] of the same compound?
A: 1.1 mg/kg

Q: What about the pIC50 [3] of the same compound?
A: 8.01

Q: What about the “TMRE fluorescence relative to control parasites” value [4] of the same compound?
A: concentration‐dependent decrease

Q: And the pIC50 [5]?
A: 8.98

Q: What about the pIC50 [6] of the same compound?
A: 9.40

Q: And the pIC50 (Trypanosoma brucei)?
A: 8.55

Q: What about the pIC50 (Plasmodium falciparum) of the same compound?
A: 9.05 to 9.40

Q: With Cc1nc(C(=O)N2CCC[C@H]2C(=O)N[C@@H](CCC2CCCCC2)C(=O)N[C@@H](CC(C)C)C(=O)NC(C)(C)C(=O)N[C@@H](CC(C)C)C(=O)N(C)[C@@H](CC(C)C)C(=O)NC(C)(C)C(=O)NC(C)(C)C(=O)NCCC(=O)NC2(CN(C)C)CCC2)co1 [Compound 3] ({Oxazole4CO(2-Me)}-P[hCha]L[Aib]L[NMeL][Aib][Aib][βAla]-{NH(1-CH2NMe2-cBu)}) as the compound, how does the pIC50 [1] read?
A: < 5.70

Q: And the “TMRE fluorescence relative to control parasites” value [4]?
A: no changes

Q: And the MitoTracker mitochondrial staining [7]?
A: no changes

Q: And the pIC50 [5]?
A: 5.03

Q: With leucinostatin Y as the compound, how does the “activity compared with leucinostatin A” value [8] read?
A: far less active

Q: With CCCCCCCCCCCCCCCCOP(=O)([O-])OCC[N+](C)(C)C [miltefosine] as the compound, how does the IC50 ([5]; Leishmania donovani, read-out: L. donovani. axenic amastigotes [nM]) read?
A: 483 nM

Q: Which “mean duration of survival compared to untreated mice” value (T. brucei [9]; 4×0.3 mg kg^−1 ip) does the source give for leucinostatin B [leucinostatin B (1 b)] here?
A: slightly increased

Q: And the mice cured (T. brucei [9]; 4×0.3 mg kg^−1 ip)?
A: no mice were cured

Q: And the mice cured (T. brucei [9]; 4×1.0 mg kg^−1 ip)?
A: one of 4 mice was cured

Q: And the “mean duration of survival” value (T. brucei [9]; 4×1.0 mg kg^−1 ip, untreated 11.3 days)?
A: 28 days

Q: What about the curative effect (T. brucei [10]; 4×0.3 mg kg^−1 ip) of the same compound?
A: curative effects

Q: And the curative effect (T. brucei [10]; 4×1.0 mg kg^−1 ip)?
A: curative effects
